Assay [1] can be described thus: nonspecific flux increase, KCNQ1-free cells – parental CHO cells, counter-screen for KCNQ1 potentiator project (AID 493006;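 active means duplicate-averaged activation above buffer control mean plus 5 SD of those controls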;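 on activation: fluorescence ratio of max minus min over baseline after K+ and Tl+ depolarization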). The note with it: parental CHO-K1 cells, FluxOR thallium flux, at 10 µM; stronger effect = higher value. In outline: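 Material: untransfected host CHO-K1 cells with FluxOR thallium dye. Timing: overnight 37 °C plating, 90 min RT dye, 20 min compound. Detection: kinetic FluxOR fluorescence, 10 s baseline, 110 s after stimulus. Read-out basis: max-minus-min fluorescence over baseline, percent of buffer-to-R-L3 span. Replicates: duplicate wells per compound, percent values averaged.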

Assay [2] deals with Potassium voltage-gated channel subfamily KQT member 1 (Homo sapiens) (UniProt P51787). Kind of assay: enhancement of KCNQ1 channel thallium flux – FluxOR thallium flux, CHO cells, duplicates, confirmation (AID 493007;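 active means potentiation averaged over duplicate wells exceeding buffer-only control mean by more than 3 SD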;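 on outcome: cells depolarized by a potassium plus thallium sulfate stimulus after compound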). The note with it: KCNQ1 cell line, FluxOR thallium flux fluorescence, at 10 µM; stronger effect = higher value, % of reference activator effect, buffer zero. The gist of the method: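 Test system – KCNQ1-expressing CHO cell line · Incubation – FluxOR dye loading 90 min, compound exposure 20 min, room temperature · Detection – FluxOR Tl+ flux fluorescence, 10 s baseline plus 110 s recording · Controls – buffer-only wells as 0% and R-L3 activator as 100%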
Sequence of Potassium voltage-gated channel subfamily KQT member 1 (Homo sapiens) (P51787 whole entry, looked up): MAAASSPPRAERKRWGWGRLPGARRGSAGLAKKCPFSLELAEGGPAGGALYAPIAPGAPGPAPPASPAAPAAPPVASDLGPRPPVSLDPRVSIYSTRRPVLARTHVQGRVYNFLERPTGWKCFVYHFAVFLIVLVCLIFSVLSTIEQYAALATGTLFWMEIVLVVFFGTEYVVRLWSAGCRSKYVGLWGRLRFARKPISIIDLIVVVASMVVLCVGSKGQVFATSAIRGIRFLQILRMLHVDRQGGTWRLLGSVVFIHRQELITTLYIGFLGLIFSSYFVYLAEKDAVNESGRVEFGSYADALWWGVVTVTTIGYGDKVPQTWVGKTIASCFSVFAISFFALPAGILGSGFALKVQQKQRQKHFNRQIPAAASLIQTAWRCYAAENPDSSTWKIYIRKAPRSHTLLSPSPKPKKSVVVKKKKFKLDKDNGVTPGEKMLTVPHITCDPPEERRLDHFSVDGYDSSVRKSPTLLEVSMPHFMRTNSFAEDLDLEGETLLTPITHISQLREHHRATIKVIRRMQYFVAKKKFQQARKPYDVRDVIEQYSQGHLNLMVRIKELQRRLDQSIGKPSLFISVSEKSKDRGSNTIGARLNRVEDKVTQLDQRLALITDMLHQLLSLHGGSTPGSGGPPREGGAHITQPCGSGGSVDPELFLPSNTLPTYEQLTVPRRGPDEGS

For assay [3] the target is unchanged. Kind of assay: KCNQ1 activators by electrophysiology – IonWorks patch clamp, KCNQ1-CHO cells, orthogonal assay for KCNQ1 potentiator project, confirmation (AID 493184). The note with it: automated patch clamp current, at 10 µM; stronger effect = higher value. In outline:
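Read-out: Percent current increase versus pre-compound level | Assay system: CHO cells carrying KCNQ1 | Measured by: Automated perforated-patch electrophysiology | Medium: External bath solution at pH 7.4 | Dosing: One dose, 10 µM final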

In assay [4] the target is Potassium voltage-gated channel subfamily KQT member 2 (Rattus norvegicus) (UniProt O88943). Kind of assay: KCNQ2 thallium flux enhancement – KCNQ2-CHO-K1 cells, selectivity assay for KCNQ1 potentiator project (AID 493009;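 active means mean duplicate potentiation above the buffer control mean plus 5 SD of buffer wells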;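 further: assay conditions were tuned for KCNQ1 rather than KCNQ2 modulators; signal is max minus min fluorescence divided by baseline after thallium stimulus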). The note with it: FluxOR thallium flux fluorescence, at 10 µM; stronger effect = higher value, scaled: buffer 0, activator control 100.
Sequence of Potassium voltage-gated channel subfamily KQT member 2 (Rattus norvegicus) (O88943 whole entry, looked up): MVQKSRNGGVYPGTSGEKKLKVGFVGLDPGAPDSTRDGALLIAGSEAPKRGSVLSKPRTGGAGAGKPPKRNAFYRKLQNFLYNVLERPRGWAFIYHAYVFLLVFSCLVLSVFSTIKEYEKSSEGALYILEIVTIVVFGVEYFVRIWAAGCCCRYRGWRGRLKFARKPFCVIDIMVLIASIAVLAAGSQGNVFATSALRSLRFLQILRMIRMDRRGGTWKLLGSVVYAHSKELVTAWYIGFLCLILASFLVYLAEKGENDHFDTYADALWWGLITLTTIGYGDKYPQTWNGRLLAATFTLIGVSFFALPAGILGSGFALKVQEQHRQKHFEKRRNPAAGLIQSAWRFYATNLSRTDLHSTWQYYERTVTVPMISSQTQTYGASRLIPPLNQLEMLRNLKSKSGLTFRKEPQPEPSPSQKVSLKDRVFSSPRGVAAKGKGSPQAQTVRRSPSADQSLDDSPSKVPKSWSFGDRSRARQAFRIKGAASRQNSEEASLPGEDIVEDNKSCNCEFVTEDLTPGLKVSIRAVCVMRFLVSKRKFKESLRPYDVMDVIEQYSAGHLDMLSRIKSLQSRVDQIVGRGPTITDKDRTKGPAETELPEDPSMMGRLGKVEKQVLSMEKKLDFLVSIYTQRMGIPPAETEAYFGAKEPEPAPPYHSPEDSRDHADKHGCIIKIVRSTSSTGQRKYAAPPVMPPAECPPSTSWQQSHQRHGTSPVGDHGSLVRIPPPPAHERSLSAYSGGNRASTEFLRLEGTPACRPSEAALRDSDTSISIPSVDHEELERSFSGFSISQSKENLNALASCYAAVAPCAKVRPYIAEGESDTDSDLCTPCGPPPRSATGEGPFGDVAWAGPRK
The target of assay [5] is Potassium voltage-gated channel subfamily E member 1 (Homo sapiens) + Potassium voltage-gated channel subfamily KQT member 1 (Homo sapiens) (UniProt P15382+P51787). Put plainly: KCNQ1-E1 channel activation – thallium flux, CHO-K1 KCNQ1/E1 cells, selectivity assay for KCNQ1 potentiator project, confirmation (AID 493186;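 active means mean duplicate activation above the buffer control mean plus 5 SD of those controls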). The note with it: FluxOR thallium flux, at 10 µM; stronger effect = higher value. In outline: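 Test system: CHO-K1 cells with KCNQ1/E1; dosing: one test concentration; signal: FluxOR Tl+ flux fluorescence, kinetic read; incubation: 90-min dye loading then 20-min compound exposure, both at room temperature; read-out basis: percent of R-L3 effect over buffer; replication: duplicate wells per compound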
Sequence of Potassium voltage-gated channel subfamily E member 1 (Homo sapiens) + Potassium voltage-gated channel subfamily KQT member 1 (Homo sapiens) (P51787 whole entry, looked up): as the sequence (P51787 whole entry, looked up) above

The text below walks through data of PubChem BioAssay.

Values without a mark were called inactive. Activity calls are given as the source filed them.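 How the source made its calls, unless noted: active means current rise at least 3 SD above the untreated control mean in each of two repeat wells; inactive means the rest.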

Regarding `O=C(Nc1cccc(-c2nnc(-c3ccco3)o2)c1)c1ccccc1`, the result in assay [1], in assay [2] and in assay [3] was inactive.
Take `O=C(c1ccc(-c2ccccc2)cc1)C1CCCN(C(=O)Cn2cncn2)C1` (stereo not given): the result in assay [1], in assay [2], in assay [4], in assay [3] and in assay [5] was inactive.
Consider `COc1ccc(O)c(C(=O)c2cnn(-c3ccc(Cl)cc3)c2)c1`, for which the result in assay [1], in assay [2] and in assay [3] was inactive.
Turning to `CC(=O)n1cc(N(C(=O)CCl)c2ccc(C)cc2)c2ccccc21`, the outcome in assay [1], in assay [2] and in assay [3] was inactive.
Turning to `CC(CNC(=O)COc1ccccc1)OC(=O)Nc1ccc(Cl)c(Cl)c1` (stereo not given), the result in assay [1], in assay [2] and in assay [3] was inactive.
As for `CN(C(=S)NC(=O)c1ccc(F)cc1)C1CCCCC1`, the activation in assay [1] was 154% (active). The potentiation in assay [2] was 31.5% (active). Moreover, the result in assay [3] was inactive.
As for `CCCOc1ccccc1NS(=O)(=O)c1ccc2[nH]c(=O)[nH]c2c1`, the result in assay [1], in assay [2], in assay [4], in assay [3] and in assay [5] was inactive.
For the compound `S=C1N(c2ccccc2)C(c2ccccc2)N2CCCN12` (stereo not given), the outcome in assay [1], in assay [2], in assay [4], in assay [3] and in assay [5] was inactive.
For the compound `COC(=O)C1CCN(C(=O)Nc2ccc(OC)cc2)CC1`, the activation in assay [1] was 144% (active). Moreover, the potentiation in assay [2] was 33% (active). Also, the outcome in assay [3] was inactive.
Consider `Cc1ccc(C)c(NC(=S)NNC(=O)c2csc(C(C)C)c2)c1`, for which, in assay [1], the activation was 162% (active). The potentiation in assay [2] is 55.5% (active). Also, the outcome in assay [3] was inactive.
For the compound `Cc1ccc(Nc2c(-c3ccc(C)o3)nc3cnccn23)cc1`, the result in assay [1], in assay [2] and in assay [3] was inactive.
As to `Cc1cc(OC(=O)c2cc(Cl)ccc2Cl)c([N+](=O)[O-])c(=O)[nH]1`, the result in assay [1], in assay [2] and in assay [3] was inactive.
Consider `CCOC(=O)CS(=O)(=O)c1nc(-c2ccc(F)cc2)cc(C(F)(F)F)n1`, for which the result in assay [1], in assay [2] and in assay [3] was inactive.
`Cc1cc(N2CCOCC2)nc(SCC(=O)c2ccc(Cl)cc2)n1`: the outcome in assay [1], in assay [2] and in assay [3] was inactive.
In the case of `CCc1ccc(NC(=O)C2CCN(C(=O)[C@@H]3Cc4ccccc4CN3)CC2)cc1`, the result in assay [1], in assay [2] and in assay [3] was inactive.
For the compound `CC(C)COc1ccc(-c2nn(-c3ccccc3)cc2/C=C2/SC(=S)N(CC(=O)O)C2=O)cc1`, the result in assay [1], in assay [2] and in assay [3] was inactive.
On to `CCOC(=O)C1CCN(C(=O)COC(=O)c2cc(-c3cccs3)nn2-c2ccccc2)CC1`, for which the outcome in assay [1], in assay [2] and in assay [3] was inactive.
As for `Cn1c(N/N=C/c2cccs2)cc(=O)n(C)c1=O`, the result in assay [1], in assay [2] and in assay [3] was inactive.
Regarding `CC1CN(C(=O)C2CC(=O)N(c3ccc(Cl)cc3)C2)CC(C)O1` (stereo not given), the outcome in assay [1], in assay [2] and in assay [3] was inactive.
Turning to `COCC(=O)NC1CC2CCC(C1)N2C(=S)Nc1ccccc1C(=O)OC` (stereo not given), the outcome in assay [1], in assay [2] and in assay [3] was inactive.
Regarding `O=C(CSc1nc(-c2ccccc2)cs1)N1CCc2ccccc21`, the result in assay [1], in assay [2] and in assay [3] was inactive.
For the compound `Cn1c(=O)c2c(ncn2CC(=O)OCC(=O)Nc2cc(Cl)ccc2Cl)n(C)c1=O`, the outcome in assay [1], in assay [2] and in assay [3] was inactive.
On to `CCCCOc1cccc(C(=O)NC(=S)Nc2cccnc2)c1`, for which the outcome in assay [1], in assay [2], in assay [3] and in assay [5] was inactive. Also, in assay [4], the potentiation is 143% (active).
Consider `COc1cccc2c1C(=O)C=C(C)C2=O`, for which the outcome in assay [1], in assay [2] and in assay [3] was inactive.
As to `CN(Cc1cccnc1)C(=O)Cc1ccc(NS(=O)(=O)c2cccc(C(F)(F)F)c2)cc1`, the outcome in assay [1], in assay [2] and in assay [3] was inactive.
On to `CC(C)COc1ccc(-c2nn(-c3ccccc3)cc2C(=O)Nc2nccs2)cc1`, for which the result in assay [1], in assay [2], in assay [3] and in assay [5] was inactive.
As to `N#Cc1ccc2ccn(CC(=O)NCc3ccccc3)c2c1`, the result in assay [1], in assay [2] and in assay [3] was inactive.
As for `O=C(NNc1c2ccccc2nc2ccccc12)c1ccccc1Cl`, the outcome in assay [1], in assay [2] and in assay [3] was inactive.
Turning to `S=c1[nH]nc(-c2ccccc2)n1/N=C/c1ccc(-c2ccccc2Cl)o1`, the result in assay [1], in assay [2], in assay [3] and in assay [5] was inactive.
On to `O=C(NC(=S)Nc1nc2c(ccc3ccccc32)s1)c1cccs1`, for which the result in assay [1], in assay [3] and in assay [5] was inactive. Besides, the potentiation in assay [2] is 81% (active).
In the case of `COCC(=O)Nc1nnc(SCC(=O)N2C(C)CCCC2C)s1` (stereo not given), the outcome in assay [1], in assay [2], in assay [3] and in assay [5] was inactive.
Regarding `COC(=O)c1ccc(CNC(=O)CSc2nc3sc(C)c(C)c3c(=O)n2C)o1`, the activation in assay [1] is 268% (active). The potentiation in assay [2] is 89.5% (active). Besides, in assay [3], the result was inactive.
For `CC1(c2ccc(OC(F)F)cc2)NC(=O)N(CC(=O)Nc2ccccc2)C1=O` (stereo not given), the result in assay [1], in assay [2], in assay [3] and in assay [5] was inactive.
For the compound `Cc1ccc(NC(=O)Cn2nc(C)c3ccccc3c2=O)c(C)c1`, the result in assay [1], in assay [2] and in assay [3] was inactive.
